A short description of data set [1]: Ratio kcat /Km ([…]/M 1/s). Also noted: scale not given here.
The target of data set [2] is T1, Leukotriene A-4 hydrolase (Homo sapiens) (UniProt P09960).
T1 sequence (whole entry): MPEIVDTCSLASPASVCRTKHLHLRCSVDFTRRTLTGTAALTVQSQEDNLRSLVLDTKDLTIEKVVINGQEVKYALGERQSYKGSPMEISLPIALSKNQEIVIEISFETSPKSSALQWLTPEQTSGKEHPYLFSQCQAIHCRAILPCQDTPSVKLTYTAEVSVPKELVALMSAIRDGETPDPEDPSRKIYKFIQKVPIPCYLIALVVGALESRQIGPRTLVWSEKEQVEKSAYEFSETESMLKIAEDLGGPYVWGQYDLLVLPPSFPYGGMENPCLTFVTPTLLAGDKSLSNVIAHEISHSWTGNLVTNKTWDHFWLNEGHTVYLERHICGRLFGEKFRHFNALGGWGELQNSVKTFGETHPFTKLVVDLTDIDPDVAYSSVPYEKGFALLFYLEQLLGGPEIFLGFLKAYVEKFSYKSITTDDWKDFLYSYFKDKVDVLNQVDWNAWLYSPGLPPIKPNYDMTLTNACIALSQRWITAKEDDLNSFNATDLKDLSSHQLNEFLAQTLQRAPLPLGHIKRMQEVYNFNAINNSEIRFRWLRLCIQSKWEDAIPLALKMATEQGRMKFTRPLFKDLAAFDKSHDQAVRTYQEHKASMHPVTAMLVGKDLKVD
The data set can be described thus: Kinetic parameter kcat against LTA4 hydrolase purified from human leukocytes. The procedure, abridged:
(§1)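 Amino acid amides tested as substrates in 50 mM Tris-Cl, pH 7.6, with 0.1 M NaCl. p-Nitroaniline release read at 410 nm using ε 8850 M⁻¹ cm⁻¹.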

Data set [3] addresses Cytosol aminopeptidase (Homo sapiens, UniProt P28838). The data set can be described thus: Inhibitory concentration against cytosolic leucine aminopeptidase.
The target in data set [4] is T2, Leukotriene A-4 hydrolase (Homo sapiens, UniProt P09960).
T2 sequence (P09960 whole entry): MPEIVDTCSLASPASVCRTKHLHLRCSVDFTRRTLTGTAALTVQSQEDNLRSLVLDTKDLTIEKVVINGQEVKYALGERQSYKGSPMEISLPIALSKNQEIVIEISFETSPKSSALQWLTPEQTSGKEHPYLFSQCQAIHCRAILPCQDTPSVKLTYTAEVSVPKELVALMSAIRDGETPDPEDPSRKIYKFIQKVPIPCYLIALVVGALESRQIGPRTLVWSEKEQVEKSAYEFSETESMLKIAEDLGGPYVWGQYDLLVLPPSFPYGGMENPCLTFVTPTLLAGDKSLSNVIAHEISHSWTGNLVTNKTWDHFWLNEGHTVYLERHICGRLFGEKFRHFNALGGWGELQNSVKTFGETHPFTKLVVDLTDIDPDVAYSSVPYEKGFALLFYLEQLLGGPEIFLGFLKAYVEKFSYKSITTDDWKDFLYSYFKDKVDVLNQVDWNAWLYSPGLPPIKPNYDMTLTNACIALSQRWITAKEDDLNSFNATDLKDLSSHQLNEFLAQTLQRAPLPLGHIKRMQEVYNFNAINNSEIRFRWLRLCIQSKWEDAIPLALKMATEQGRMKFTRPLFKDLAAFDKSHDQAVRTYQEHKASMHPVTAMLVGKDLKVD
The data set can be described thus: Inhibition of amidase activity of LTA4 hydrolase purified from human leukocytes.

Data set [5] has as its target T2, Leukotriene A-4 hydrolase. The data set can be described thus: Ability at 1 mM to inhibit amidase activity of LTA4 hydrolase (1.4 ug) purified from human leukocytes; NI=No inhibition. In outline: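 Human leukocyte enzyme (1.4 μg) in 0.05 M Tris-HCl, pH 8.0, with 1.5 mM L-alanyl p-nitroanilide as substrate. Inhibitor tested at 1 mM; thiol compounds assayed with 5 mM DTT. p-Nitroaniline release followed spectrophotometrically at 405 nm.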

Substrate in data set [6]: NCCCC[C@H](N)C(=O)Nc1ccc([N+](=O)[O-])cc1
The data set can be described thus: (§2) Kinetic parameter Vmax against LTA4 hydrolase purified from human leukocytes was determined. In outline: as §1

Substrate in data set [7]: NC(N)=NCCC[C@H](N)C(=O)Nc1ccc([N+](=O)[O-])cc1
Described as §2. The procedure, abridged: as §1

Substrate in data set [8]: C[C@@H](N)C(=O)Nc1ccc([N+](=O)[O-])cc1
The description is as §2. The procedure, abridged:
as §1

Substrate in data set [9]: C[C@H](N)C(=O)Nc1ccc([N+](=O)[O-])cc1
The data set is described as §2. In outline: as §1

Substrate in data set [10]: NCCCC[C@H](N)C(=O)Nc1ccc([N+](=O)[O-])cc1
The data set can be described thus: (§3) Kinetic parameter (Km) for hydrolysis of LTA4 hydrolase purified from human leukocytes. The procedure, abridged: as §1

Substrate in data set [11]: NC(N)=NCCC[C@H](N)C(=O)Nc1ccc([N+](=O)[O-])cc1
The data set is described as §3. The procedure, abridged:
as §1

Substrate in data set [12]: C[C@H](N)C(=O)Nc1ccc([N+](=O)[O-])cc1
The description is as §3. The procedure, abridged: as §1

This note sets out measurements from ChEMBL document CHEMBL1126810, “Development of selective tight-binding inhibitors of leukotriene A4 hydrolase” (J Med Chem, 1993).

One may read the IC50 as the concentration at which inhibition is half-maximal. What is called Km is the concentration of substrate that gives half-maximal velocity.

Cytosol aminopeptidase, sequence (P28838 whole entry): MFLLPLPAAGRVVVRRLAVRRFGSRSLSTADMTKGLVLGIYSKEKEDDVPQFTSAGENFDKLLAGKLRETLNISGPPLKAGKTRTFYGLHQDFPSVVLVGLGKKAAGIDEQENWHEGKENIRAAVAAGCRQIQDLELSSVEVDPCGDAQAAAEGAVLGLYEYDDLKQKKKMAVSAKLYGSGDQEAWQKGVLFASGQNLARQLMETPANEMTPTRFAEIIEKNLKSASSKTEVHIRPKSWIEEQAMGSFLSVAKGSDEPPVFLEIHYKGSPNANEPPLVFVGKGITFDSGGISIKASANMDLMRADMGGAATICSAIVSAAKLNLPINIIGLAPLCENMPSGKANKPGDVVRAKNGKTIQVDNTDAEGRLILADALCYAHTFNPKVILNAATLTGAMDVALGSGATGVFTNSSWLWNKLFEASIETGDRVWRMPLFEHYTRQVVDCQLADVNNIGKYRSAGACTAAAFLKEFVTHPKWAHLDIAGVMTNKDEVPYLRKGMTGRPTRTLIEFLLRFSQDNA

Regarding `C[C@H](N)C(=O)Nc1ccc([N+](=O)[O-])cc1`, the Ratio in [1] turned out to be 0.0012. The molecule further had a k cat in data set [2] of 0.6 s⁻¹.

In turn, `N[C@@H](Cc1ccc(OCc2ccccc2)cc1)[C@H](O)C(=O)OCc1ccccc1` registered a half-maximal inhibitory concentration (IC50) in data set [3] of 80 µM.

As for `NC(Cc1ccccc1)P(=O)(O)NCC(=O)O` (stereo not given), the half-maximal inhibitory concentration (IC50) in data set [4] was > 100 µM.

`CC(C)C[C@H](/N=C(\S)[C@H](O)[C@H](N)Cc1ccccc1)C(=O)O`: the 50% inhibitory concentration (IC50) in data set [4] was > 100 µM.

In turn, `COC(=O)C(=O)[C@@H](N)Cc1ccc(OCc2ccccc2)cc1` registered an IC50 in [3] of 50 µM.

As to `NC(N)=NCCC[C@H](N)C(=O)Nc1ccc([N+](=O)[O-])cc1`, the Ratio in data set [1] was found to be 0.00075. In addition, in data set [2], the k cat was 0.15 s⁻¹.

On to `COC(=O)[C@@H](O)[C@H](N)Cc1ccccc1`, for which, in data set [5], the IC50 result was “Not Active”.

For the molecule `NCCCC[C@H](N)C(=O)Nc1ccc([N+](=O)[O-])cc1`, the Ratio in data set [1] was determined as 0.00035. The molecule also had a k cat in data set [2] of 0.035 s⁻¹.

For `N[C@H](CS)Cc1ccc(OCc2ccccc2)cc1`, in data set [3], the IC50 was > 50 µM.

Regarding `CCCCC/C=C\C\C=C/C=C/C=C/[C@@H]1O[C@H]1CCCC(=O)O`, in data set [1], the Ratio is 0.09. The molecule also showed a k cat in data set [2] of 0.68 s⁻¹.

With `CCOC(=O)CC(F)(F)C(=O)c1[nH]cnc1C`, the IC50 in [4] is > 1000 µM.

Turning to `O=C(Nc1ccc([N+](=O)[O-])cc1)[C@@H]1CCCN1`, the Ratio in data set [1] came out at 0.0015. For the same molecule, the k cat in data set [2] turned out to be 0.15 s⁻¹.

On to `N[C@@H](Cc1ccccc1)[C@H](O)C(=O)OCc1ccccc1`, for which, in data set [4], the half-maximal inhibitory concentration (IC50) was 20 µM.

Take `N[C@@H](Cc1ccccc1)[C@H](O)C(=O)NCc1ccccc1`: the concentration for half-maximal inhibition (IC50) in data set [4] was > 100 µM.

Consider `CC(C)C[C@H](N)C(=O)Nc1ccc([N+](=O)[O-])cc1`, for which, in [1], the Ratio amounted to 0.0005. The k cat in data set [2] is 0.15 s⁻¹.

Consider `CC(C)C[C@H](/N=C(\S)[C@H](O)[C@@H](N)Cc1ccccc1)C(=O)O`, for which the IC50 in data set [4] was > 100 µM.

`COC(=O)[C@H](O)[C@H](N)Cc1ccccc1`: in [5], the IC50 result is given as “Not Active”.

As for `N[C@@H](Cc1ccc(OCc2ccccc2)cc1)C(=O)C(=O)OCc1ccccc1`, the IC50 in data set [3] is > 100 µM.

As for `N[C@H](Cc1ccccc1)[C@H](O)C(=O)O`, the half-inhibitory concentration (IC50) result in data set [5] is listed as “Not Active”.

As for `CC(C)C[C@H](/N=C(\S)[C@@H](O)[C@H](N)Cc1ccccc1)C(=O)O`, the half-inhibitory concentration (IC50) in data set [4] was > 100 µM.

For `COC(=O)C(S)C(N)Cc1ccccc1` (stereo not given), inhibition in data set [4] was half-maximal at 250 µM (IC50).

For the molecule `CC(C)C[C@H](NC(=O)C(S)C(N)Cc1ccccc1)C(=O)O` (stereo not given in full), in data set [4], the half-inhibitory concentration (IC50) is > 250 µM.

B1: Leukotriene A-4 hydrolase (Homo sapiens), P09960 (protein)
chain: MPEIVDTCSLASPASVCRTKHLHLRCSVDFTRRTLTGTAALTVQSQEDNLRSLVLDTKDLTIEKVVINGQEVKYALGERQSYKGSPMEISLPIALSKNQEIVIEISFETSPKSSALQWLTPEQTSGKEHPYLFSQCQAIHCRAILPCQDTPSVKLTYTAEVSVPKELVALMSAIRDGETPDPEDPSRKIYKFIQKVPIPCYLIALVVGALESRQIGPRTLVWSEKEQVEKSAYEFSETESMLKIAEDLGGPYVWGQYDLLVLPPSFPYGGMENPCLTFVTPTLLAGDKSLSNVIAHEISHSWTGNLVTNKTWDHFWLNEGHTVYLERHICGRLFGEKFRHFNALGGWGELQNSVKTFGETHPFTKLVVDLTDIDPDVAYSSVPYEKGFALLFYLEQLLGGPEIFLGFLKAYVEKFSYKSITTDDWKDFLYSYFKDKVDVLNQVDWNAWLYSPGLPPIKPNYDMTLTNACIALSQRWITAKEDDLNSFNATDLKDLSSHQLNEFLAQTLQRAPLPLGHIKRMQEVYNFNAINNSEIRFRWLRLCIQSKWEDAIPLALKMATEQGRMKFTRPLFKDLAAFDKSHDQAVRTYQEHKASMHPVTAMLVGKDLKVD
For the molecule B1, the Vmax (nM min-1 mg-1) is 30 in data set [6], 135 in [7], 0 in [8] and 530 in data set [9]. Moreover, the values for the Michaelis constant (Km) in [10], in [11] and in data set [12] were 100 µM, 200 µM and 500 µM, respectively.
